SENP7 inh – inhibitors of human SENP7 protease | recombinant SENP7, Z-RLRGG-aminoluciferin luminescence, 40 min | AID 434973 | 1.5% of 330,000 active | Q9BQF6 | inhibition, % at 5 µM;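 active = inhibition above about 50% at the single test dose, limit read from the data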;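 also: plate controls were DMSO with enzyme for no effect and no enzyme buffer wells for full effect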
SENP8 block-1 – SENP8 protease inhibition | AID 2540 | Q96LD8 | purified SENP8, Z-RLRGG-aminoluciferin cleavage, luminescence | 1.2% of 330,000 active | inhibition, % at 10 µM; in the data active = inhibition above about 50%
Apaf1 inhib – blocks human Apaf-1 apoptosome activity; O14727; reconstituted apoptosome caspase-3 activity, DEVD-Rh110 fluorescence; inhibition, % at 20 µM; 0.71% of 330,000 active; AID 489030; active = inhibition of at least 40% at 20 µM;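 also: plate controls were DMSO wells for no effect and DEVD-CHO caspase inhibitor wells for full effect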
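Assay system: Apoptosome proteins | Medium: pH 7.5 Hepes buffer with CHAPS, BSA, DTT | Also added: Cytochrome c and DEVD-Rh110 substrate | Times: 30 min plus 50 min, RT | Detection: Rhodamine 110 fluorescence at Ex 480/Em 540 nm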
SENP8 block-2 – blocks human SENP8 cleavage of Nedd8 substrate; inhibition, % at 20 µM; 0.64% of 360,000 active; recombinant SENP8, Nedd8 substrate fluorescence; AID 602440; in the data active = inhibition mostly above about 40%, no sharp cut-off; inactive = mostly below about 27%
UBC13 inh – blocks human UBC13 polyubiquitin chain formation | TR-FRET | AID 485273 | 0.47% of 330,000 active | inhibition, % at 20 µM; in the data active = inhibition above about 45%, passing the limit was not always enough
Target sequence (P61088 whole entry, looked up): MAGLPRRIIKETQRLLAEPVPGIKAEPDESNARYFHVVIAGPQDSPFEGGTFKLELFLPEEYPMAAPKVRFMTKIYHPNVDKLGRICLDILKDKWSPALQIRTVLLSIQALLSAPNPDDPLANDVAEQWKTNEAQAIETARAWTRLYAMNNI
SENP6 block – SENP6 protease inhibition | Q9GZR1 | Recombinant SENP6 catalytic domain, aminoluciferin luminescence | inhibition, % at 10 µM | 1.8% of 330,000 active;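 active = inhibition above about 50% at the single tested dose, limit read from the data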;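 also: plate controls were DMSO wells with enzyme for no effect and DMSO wells lacking enzyme for full effect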
Target sequence (Q9GZR1 628-1112 limits assumed): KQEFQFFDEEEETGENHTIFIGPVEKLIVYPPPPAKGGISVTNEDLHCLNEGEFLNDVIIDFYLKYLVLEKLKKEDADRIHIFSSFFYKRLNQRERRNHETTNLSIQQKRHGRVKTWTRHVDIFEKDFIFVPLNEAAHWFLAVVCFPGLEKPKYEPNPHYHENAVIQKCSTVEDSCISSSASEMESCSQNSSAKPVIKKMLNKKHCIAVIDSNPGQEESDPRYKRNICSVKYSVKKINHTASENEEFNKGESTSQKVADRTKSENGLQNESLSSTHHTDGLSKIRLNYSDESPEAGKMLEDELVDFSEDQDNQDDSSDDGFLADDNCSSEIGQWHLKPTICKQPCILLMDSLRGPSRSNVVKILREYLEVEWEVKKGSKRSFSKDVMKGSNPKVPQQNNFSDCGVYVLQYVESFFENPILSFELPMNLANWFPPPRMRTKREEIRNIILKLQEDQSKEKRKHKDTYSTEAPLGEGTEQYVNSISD
SENP8 conf – confirmation of human SENP8 protease inhibitors; shares compounds with SENP7 inh; inhibition, % at 12.5 µM; AID 488912; Recombinant SENP8, Z-RLRGG-aminoluciferin luminescence, 60 min; 40% of 6,200 active;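 active = mean inhibition across replicates above about 50%, limit read from the data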
SENP6 conf – confirmation of human SENP6 protease inhibitors; shares compounds with SENP7 inh; recombinant SENP6, Z-RLRGG-aminoluciferin luminescence; inhibition, % at 12.5 µM; 58% of 6,200 active
SENP7 confirm – human SENP7 inhibition, confirmed; recombinant SENP7, Z-RLRGG-aminoluciferin luminescence, 40 min; shares compounds with SENP7 inh; AID 488917; inhibition, % at 12.5 µM; 69% of 6,200 active
Casp3 SENP sel – selectivity test for SENP inhibitors: human caspase-3 inhibition | inhibition, % at 12.5 µM | shares compounds with SENP7 inh | 60% of 6,200 active | purified caspase-3, Z-DEVD-aminoluciferin luminescence, 60 min;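 active = mean inhibition above about 50%, limit read from the data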;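 also: plate controls were enzyme with DMSO for no effect and wells without caspase-3 for full effect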
SENP luc ctr – interferes with luciferase luminescence in SENP counter-screen | shares compounds with SENP7 inh | Pre-incubated SENP8/Z-RLRGG-aminoluciferin, luciferase luminescence interference | inhibition, % at 12.5 µM | 39% of 6,200 active | AID 488919;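 active = mean inhibition above about 50% when retested at one dose, limit read from the data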;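 also: plate controls were DMSO wells with completed reaction for no effect and substrate without enzyme for full effect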
Starred values were filed as active, the others as inactive; . = no result shown. An excerpt weighted towards active compounds, which were near 3% of everything screened.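 The calls were made as follows, unless noted: active = mean inhibition above about 50% in the one-dose retest (limit read from the data); inactive = the rest.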

SMILES	SENP7 inh	SENP8 block-1	Apaf1 inhib	SENP8 block-2	UBC13 inh	SENP6 block	SENP8 conf	SENP6 conf	SENP7 confirm	Casp3 SENP sel	SENP luc ctr
CCOC(=O)C1(C)CCN1C(=O)Cc1ccc(OC)cc1 (stereo not given)	.	.	.	17	.	.	.	.	.	.	.
COc1cc(F)ccc1-c1csc(C(O)c2ccccc2)n1 (stereo not given)	.	.	.	27	.	.	.	.	.	.	.
Cc1cc(C)c[n+](C2=C([O-])c3ccccc3C(=O)/C2=N\S(=O)(=O)c2cccs2)c1	15	21	20	75*	-81	55*	40	59*	22	-4	-8
Cc1ccc(C(=O)Nc2cccc(C(=O)O)c2)cc1S(=O)(=O)N1CCCCC1	94*	88*	-6	20	-2	93*	96*	96*	102*	83*	79*
Cc1ccc2c(c1)N=C(c1ccc(F)cc1)CO2	97*	95*	10	-156	6	98*	4	97*	102*	91*	50
O=S(=O)(NC1CCCC1)c1ccc(S(=O)(=O)NC2CCCC2)cc1	-8	-5	-14	11	11	-8	.	.	.	.	.
Cc1ccc(OCc2nc(-c3ccccn3)no2)cc1	60*	23	-3	3	-8	40	43	45	80*	71*	44
CC1CCN(C(=O)Nc2ccc3nsnc3c2)CC1	0	-4	2	-316	6	-11	.	.	.	.	.
COc1cccc(-c2ccc3c(N)c(C(=O)NC4CC4)sc3n2)c1	50	46	10	-460	-4	60*	-16	-14	19	10	24
O=C(C[C@H]1C[C@@H]2c3cc(NC(=O)c4cccnc4)ccc3O[C@@H]2[C@H](CO)O1)NCc1ccncc1	.	.	.	-10	.	.	.	.	.	.	.
O=C(O/N=C/c1ccc(Br)cc1)c1ccc(F)cc1	76*	26	-10	-6	-3	41	-2	-10	21	29	0
CCCCNC(=O)c1[nH]c(C2CCNCC2)nc1-c1cccc(C(F)(F)F)c1	.	.	.	12	.	.	.	.	.	.	.
CCc1ccc(NC(=O)c2cnn(-c3ccccc3)c2C)cc1	76*	41	10	22	-8	59*	2	45	50*	69*	8
COc1ccc(Cl)cc1Cn1c(C)c(C(=O)NCc2cccc([N+](=O)[O-])c2)sc1=O	.	.	.	3	.	.	.	.	.	.	.
Cc1ccc(NC(=O)c2ccc(OC(=O)c3ccco3)cc2)cc1	11	-10	-7	2	-13	1	.	.	.	.	.
O=[N+]([O-])c1ccc(/C=C/c2ccc3cccc(O)c3n2)cc1	53*	34	21	22	-57	45	0	5	6	11	7
NC(=O)c1ccccc1NC(=O)c1ccc2c(c1)OCO2	70*	57*	6	-11	-5	70*	-22	52*	88*	81*	39
COc1ccc(CN2CCC2(C)C(=O)NCc2ccc3c(c2)OCO3)c2ccccc12 (stereo not given)	.	.	.	4	.	.	.	.	.	.	.
COc1ccc(-c2cc3ccc(OC)cc3cn2)cc1	84*	46	0	-474	2	68*	5	17	59*	41	-4
N#C/C(=C\C=C\c1ccccc1)c1nc(-c2ccc3c(c2)OCO3)cs1	2	5	7	-39	9	-2	.	.	.	.	.
O=C(Nc1cccc(C(=O)O)c1)Nc1ccccc1Cl	97*	93*	3	-3	6	95*	98*	98*	103*	96*	75*
COc1ccc(Nc2nc3ccccc3c(=O)[nH]2)cc1	2	3	-5	-331	11	23	.	.	.	.	.
Cc1cnc(NC(=O)C2COc3ccccc3O2)s1 (stereo not given)	65*	52*	8	6	7	58*	69*	68*	89*	79*	73*
COc1ccc(-c2cc(-c3ccccc3O)[nH]n2)cc1OC	88*	78*	13	10	10	80*	93*	92*	101*	69*	93*
O=C1NC(=S)S/C1=C/c1ccc(OC(=O)c2ccco2)cc1	29	46	9	27	-12	76*	21	32	9	26	10
SMILES	SENP7 inh	SENP8 block-1	Apaf1 inhib	SENP8 block-2	UBC13 inh	SENP6 block	SENP8 conf	SENP6 conf	SENP7 confirm	Casp3 SENP sel	SENP luc ctr
COc1ccc(-c2cccc(-c3cc(=O)oc4cc(OC)cc(OC)c34)c2)cc1	1	.	21	-40	.	.	.	.	.	.	.
CC1=NNC(=O)C1C(c1cccc(O)c1)C(C#N)C#N (stereo not given)	1	-7	-13	5	-14	-6	.	.	.	.	.
CC(C)c1ccc2[nH]c(O)c(N=NC(=O)c3cccc(S(=O)(=O)Nc4ccccc4Cl)c3)c2c1	8	1	16	28	-28	8	.	.	.	.	.
Cc1c(C(C)(C)C)s/c(=N/S(=O)(=O)c2ccccc2)n1C	3	-11	2	11	-2	-10	.	.	.	.	.
O=C(Nc1ccc(NC(=O)C2CC2)cn1)c1ccccc1	45	32	9	10	-3	65*	55*	53*	77*	84*	8
O=C(Nc1cccnc1)c1cc(-c2ccc(Cl)c(Cl)c2)on1	76*	33	14	12	1	55*	-1	3	11	22	13
O=C(CNc1cccc2ccccc12)N/N=C/c1ccc([N+](=O)[O-])cc1	30	18	7	-105	-9	74*	11	7	8	4	2
Fc1ccc(-c2csc(NC3=NCCC3)n2)cc1	-4	-12	-16	14	-19	-1	.	.	.	.	.
COc1ccc(OC)c(N)c1	7	13	15	34	-19	8	.	.	.	.	.
COc1cccc(CN(C)C(=O)c2cccc(S(=O)(=O)NCc3ccccc3)c2)c1OC	1	3	11	3	-2	-2	.	.	.	.	.
Cc1c(C(=O)NCc2cccc(C(F)(F)F)c2)sc(=O)n1Cc1ccccc1F	.	.	.	7	.	.	.	.	.	.	.
Cc1ccc2ncccc2c1	-4	-12	9	6	-8	-21	.	.	.	.	.
O=[N+]([O-])c1ccc2cn(-c3ccccc3)nc2c1	81*	60*	15	21	-5	14	34	70*	92*	69*	44
